Test results as given in ChEMBL document CHEMBL1131215, “Anhydrolide macrolides. 1. Synthesis and antibacterial activity of 2,3-anhydro-6-O-methyl 11,12-carbamate erythromycin A analogues” (1998).
In brackets after ≈: the same amount, converted by molar mass.

How the values were obtained:
Assay type in all cases: functional
Haemophilus influenzae = experiment: In vitro antibacterial activity against DILL strain of Haemophilus influenzae.
Method in brief: (§1)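 MIC determined by standard agar dilution; values in μg/mL.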

Staphylococcus aureus [1] = experiment: In vitro antibacterial activity against 6538P strain of Staphylococcus aureus; method in brief: as §1
Streptococcus pyogenes [2] = experiment: In vitro antibacterial activity against PIU 2548 strain of Streptococcus pyogenes; method in brief: as §1
Streptococcus pneumoniae [3] = experiment: In vitro antibacterial activity against 5649 strain of Streptococcus pneumoniae; conditions: Streptococcus pneumoniae; method in brief: as §1
Streptococcus pneumoniae [4] = experiment: In vitro antibacterial activity against ATCC 6303 strain of Streptococcus pneumoniae; conditions: Streptococcus pneumoniae, ATCC 6303; method in brief: as §1
[5] = In vitro antibacterial activity against A-5278 strain of Staphylococcus aureus; conditions: Staphylococcus aureus; method in brief: as §1
Streptococcus pneumoniae [6] = experiment: In vitro antibacterial activity against 5979 strain of Streptococcus pneumoniae; method in brief: as §1
Streptococcus pyogenes [7] = experiment: In vitro antibacterial activity against 930 strain of Streptococcus pyogenes; method in brief: as §1
Staphylococcus aureus [8] = experiment: In vitro antibacterial activity against A5177 strain of Staphylococcus aureus; method in brief: as §1

Row | SMILES | MIC (Haemophilus influenzae) [µg/mL] | MIC (Staphylococcus aureus [1]; Staphylococcus aureus) [µg/mL] | MIC (Streptococcus pyogenes [2]; Streptococcus pyogenes) [µg/mL] | MIC (Streptococcus pneumoniae [3]) [µg/mL] | MIC (Streptococcus pneumoniae [4]) [µg/mL] | MIC [5] [µg/mL] | MIC (Streptococcus pneumoniae [6]) [µg/mL] | MIC (Streptococcus pyogenes [7]; Streptococcus pyogenes) [µg/mL] | MIC (Staphylococcus aureus [8]; Staphylococcus aureus) [µg/mL] | MIC (Staphylococcus aureus [8]) [µg/mL] | MIC (Staphylococcus aureus [1]) [µg/mL] | MIC (Streptococcus pyogenes [2]) [µg/mL] | MIC (Streptococcus pyogenes [7]) [µg/mL]
1 | CC[C@H]1OC(=O)/C(C)=C/[C@H](C)[C@@H](O[C@@H]2O[C@H](C)C[C@H](N(C)C)[C@H]2O)[C@@](C)(OC)C[C@@H](C)C(=O)[C@H](C)[C@H]2N(CCCN(C)c3ccccc3)C(=O)O[C@]12C | > 64 | 6.2 (≈ 8.33 µM) | 0.39 (≈ 0.524 µM) | < 0.004 | < 0.004 |  |  |  |  |  |  |  | 
2 | CC[C@H]1OC(=O)/C(C)=C/[C@H](C)[C@@H](O[C@@H]2O[C@H](C)C[C@H](N(C)C)[C@H]2O)[C@@](C)(OC)C[C@@H](C)C(=O)[C@H](C)[C@H]2N(CC/C=C\c3ccc(Cl)cc3)C(=O)O[C@]12C | 32 (≈ 42 µM) | 0.39 (≈ 0.512 µM) | 0.2 (≈ 0.263 µM) | 1 (≈ 1.31 µM) | 0.12 (≈ 0.158 µM) | 12.5 (≈ 16.4 µM) | 8 (≈ 10.5 µM) | 3.1 (≈ 4.07 µM) |  |  |  |  | 
3 | CC[C@H]1OC(=O)/C(C)=C/[C@H](C)[C@@H](O[C@@H]2O[C@H](C)C[C@H](N(C)C)[C@H]2O)[C@@](C)(OC)C[C@@H](C)C(=O)[C@H](C)[C@H]2N(CCc3ccc(O)cc3)C(=O)O[C@]12C | 16 (≈ 22.3 µM) | 0.78 (≈ 1.09 µM) | 0.39 (≈ 0.544 µM) | 0.5 (≈ 0.697 µM) | 0.125 (≈ 0.174 µM) |  |  |  | 0.78 (≈ 1.09 µM) |  |  |  | 
4 | CC[C@H]1OC(=O)/C(C)=C/[C@H](C)[C@@H](O[C@@H]2O[C@H](C)C[C@H](N(C)C)[C@H]2O)[C@@](C)(OC)C[C@@H](C)C(=O)/C(C)=C/[C@]1(C)OC(=O)NCCCOc1ccc2ccccc2c1 |  | 6.2 (≈ 7.94 µM) | 6.2 (≈ 7.94 µM) |  |  | 50 (≈ 64 µM) |  | 25 (≈ 32 µM) | 3.1 (≈ 3.97 µM) |  |  |  | 
5 | CC[C@H]1OC(=O)/C(C)=C/[C@H](C)[C@@H](O[C@@H]2O[C@H](C)C[C@H](N(C)C)[C@H]2O)[C@@](C)(OC)C[C@@H](C)C(=O)[C@H](C)[C@H]2N(CCCOc3ccccc3)C(=O)O[C@]12C | 16 (≈ 21.9 µM) | 0.39 (≈ 0.534 µM) | 0.39 (≈ 0.534 µM) |  |  | 50 (≈ 68.4 µM) |  | 25 (≈ 34.2 µM) | 0.39 (≈ 0.534 µM) |  |  |  | 
6 | CC[C@H]1OC(=O)/C(C)=C/[C@H](C)[C@@H](O[C@@H]2O[C@H](C)C[C@H](N(C)C)[C@H]2O)[C@@](C)(OC)C[C@@H](C)C(=O)/C(C)=C/[C@]1(C)OC(=O)OC |  | 25 (≈ 40.9 µM) | 25 (≈ 40.9 µM) |  |  |  |  | 50 (≈ 81.7 µM) | 25 (≈ 40.9 µM) |  |  |  | 
7 | CC[C@H]1OC(=O)/C(C)=C/[C@H](C)[C@@H](O[C@@H]2O[C@H](C)C[C@H](N(C)C)[C@H]2O)[C@@](C)(OC)C[C@@H](C)C(=O)[C@H](C)[C@H]2N(CCc3ccc(OCc4ccccc4)c(OCc4ccccc4)c3)C(=O)O[C@]12C |  |  |  | 4 (≈ 4.38 µM) | 1 (≈ 1.1 µM) |  | 8 (≈ 8.76 µM) |  |  |  |  |  | 
8 | CC[C@H]1OC(=O)/C(C)=C/[C@H](C)[C@@H](O[C@@H]2O[C@H](C)C[C@H](N(C)C)[C@H]2O)[C@@](C)(OC)C[C@@H](C)C(=O)[C@H](C)[C@H]2N(CCc3ccc(N)cc3)C(=O)O[C@]12C | 32 (≈ 44.7 µM) | 1.56 (≈ 2.18 µM) | 0.2 (≈ 0.279 µM) | 2 (≈ 2.79 µM) | 0.5 (≈ 0.698 µM) |  |  |  | 0.78 (≈ 1.09 µM) |  |  |  | 
9 | C=COCCCN1C(=O)O[C@]2(C)[C@@H](CC)OC(=O)/C(C)=C/[C@H](C)[C@@H](O[C@@H]3O[C@H](C)C[C@H](N(C)C)[C@H]3O)[C@@](C)(OC)C[C@@H](C)C(=O)[C@H](C)[C@@H]12 | 64 (≈ 94 µM) | 3.1 (≈ 4.55 µM) | 0.39 (≈ 0.573 µM) | 2 (≈ 2.94 µM) | 0.5 (≈ 0.734 µM) |  |  |  | 3.1 (≈ 4.55 µM) |  |  |  | 
10 | CC[C@H]1OC(=O)/C(C)=C/[C@H](C)[C@@H](O[C@@H]2O[C@H](C)C[C@H](N(C)C)[C@H]2O)[C@@](C)(OC)C[C@@H](C)C(=O)[C@H](C)[C@H]2N(CCNCc3ccccc3)C(=O)O[C@]12C | > 64 | 6.2 (≈ 8.49 µM) | 3.1 (≈ 4.25 µM) | 2 (≈ 2.74 µM) | 0.03 (≈ 0.0411 µM) |  |  | 50 (≈ 68.5 µM) |  |  |  |  | 
11 | CC[C@H]1OC(=O)/C(C)=C/[C@H](C)[C@@H](O[C@@H]2O[C@H](C)C[C@H](N(C)C)[C@H]2O)[C@@](C)(OC)C[C@@H](C)C(=O)[C@H](C)[C@H]2N(CCCc3ccccc3)C(=O)O[C@]12C (stereo in doubt; 10) |  |  |  | 2 (≈ 2.8 µM) | 1 (≈ 1.4 µM) | 50 (≈ 69.9 µM) | 64 (≈ 89.5 µM) |  |  | 3.1 (≈ 4.34 µM) | 3.1 (≈ 4.34 µM) | 0.78 (≈ 1.09 µM) | 25 (≈ 35 µM)
12 | CC[C@H]1OC(=O)/C(C)=C/[C@H](C)[C@@H](O[C@@H]2O[C@H](C)C[C@H](N(C)C)[C@H]2O)[C@@](C)(OC)C[C@@H](C)C(=O)[C@H](C)[C@H]2N(CCCOc3ccc(Cl)cc3)C(=O)O[C@]12C |  | 0.78 (≈ 1.02 µM) | 0.39 (≈ 0.51 µM) | 0.03 (≈ 0.0392 µM) | < 0.004 | 50 (≈ 65.3 µM) |  | 12.5 (≈ 16.3 µM) |  |  |  |  | 
13 | CC[C@H]1OC(=O)/C(C)=C/[C@H](C)[C@@H](O[C@@H]2O[C@H](C)C[C@H](N(C)C)[C@H]2O)[C@@](C)(OC)C[C@@H](C)C(=O)[C@H](C)[C@H]2N(C(C)C)C(=O)O[C@]12C |  | 12.5 (≈ 19.6 µM) | 1.56 (≈ 2.44 µM) | 2 (≈ 3.13 µM) | 2 (≈ 3.13 µM) |  |  |  | 12.5 (≈ 19.6 µM) |  |  |  | 
